This passage reports IC50 results from ChEMBL document CHEMBL1138811, “Synthesis, conformational analysis, and cytotoxicity of conformationally constrained aplidine and tamandarin A analogues incorporating a spirolactam beta-turn mimetic” (J Med Chem, 2004).

For assay [1], the system named is HT-29. The assay can be described thus: Concentration required to inhibit growth of human […] cell line by 50% was determined. The assay is classed as functional, cell-based. The essentials: (§1)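 SRB colorimetric growth assay in A549 lung and HT-29 colon carcinoma cells. Cells seeded at 5 × 10^3 per well in RPMI and attached for 18 h in drug-free medium. Samples added in (3:7) DMSO/H2O for 48–72 h exposure. Cells fixed with cold 50% (w/v) TCA at 4 °C for 60 min, then stained with 0.4% SRB in 1% acetic acid for 10 min. Bound dye solubilised in Tris, OD read at 490 nm.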

Assay [2] relates to A549. The assay can be described thus: Concentration required to inhibit growth of human A549 cell line by 50%. The assay is classed as functional, cell-based. Summed up:
as §1

One may read the IC50 as the concentration needed to halve the response being measured. Read a high IC50 as weaker potency in that assay. `CC[C@H](C)C1NC(=O)[C@@H](NC(=O)[C@@H](CC(C)C)N2CCC3(CCCN3C(=O)C(C)=O)C2=O)[C@@H](C)OC(=O)[C@H](Cc2ccc(O)cc2)N(C)C(=O)[C@@H]2CCCN2C(=O)[C@H](CC(C)C)NC(=O)[C@@H](C(C)C)OC(=O)C[C@H]1O` (stereo partly drawn): the IC50 in assay [1] and in assay [2] was 93.8 nM each time.
Consider `CC[C@H](C)[C@@H]1NC(=O)[C@@H](NC(=O)[C@@H](C)N2CCC3(CCCN3C(=O)C(C)=O)C2=O)[C@@H](C)OC(=O)[C@H](Cc2ccc(OC)cc2)N(C)C(=O)[C@@H]2CCCN2C(=O)[C@H](CC(C)C)NC(=O)[C@H](C)C(=O)[C@@H](C(C)C)OC(=O)C[C@H]1O` (stereo partly drawn), for which the results for the concentration for half-maximal inhibition (IC50) in assay [1] and in assay [2] were 8.9 nM and 8.55 nM, respectively.
For `CC[C@H](C)[C@@H]1NC(=O)[C@@H](NC(=O)[C@@H](C)N2CCC3(CCCN3C(=O)C(C)C)C2=O)[C@@H](C)OC(=O)[C@H](Cc2ccc(OC)cc2)N(C)C(=O)[C@@H]2CCCN2C(=O)[C@H](CC(C)C)NC(=O)[C@H](C)C(=O)[C@@H](C(C)C)OC(=O)C[C@H]1O` (stereo partly drawn) the same measures were 89.1 nM and 89.1 nM.
Take `CC[C@H](C)[C@@H]1NC(=O)[C@@H](NC(=O)[C@@H](C)N2CCC3(CCCN3C(=O)OC(C)(C)C)C2=O)[C@@H](C)OC(=O)[C@H](Cc2ccc(OC)cc2)N(C)C(=O)[C@@H]2CCCN2C(=O)[C@H](CC(C)C)NC(=O)[C@H](C)C(=O)[C@@H](C(C)C)OC(=O)C[C@H]1O` (stereo partly drawn): the IC50 in assay [1] and in assay [2] was 8.68 nM throughout.
Consider `CC[C@H](C)C1NC(=O)[C@@H](NC(=O)[C@@H](CC(C)C)N2CCC3(CCCN3C(=O)C(C)C)C2=O)[C@@H](C)OC(=O)[C@H](Cc2ccc(O)cc2)N(C)C(=O)[C@@H]2CCCN2C(=O)[C@H](CC(C)C)NC(=O)[C@@H](C(C)C)OC(=O)C[C@H]1O` (stereo partly drawn), for which the 50% inhibitory concentration (IC50) in assay [1] and in assay [2] was 93.8 nM each time.
With `CC[C@H](C)C1NC(=O)[C@@H](NC(=O)[C@@H](CC(C)C)N2CCC3(CCCN3C(=O)OC(C)(C)C)C2=O)[C@@H](C)OC(=O)[C@H](Cc2ccc(O)cc2)N(C)C(=O)[C@@H]2CCCN2C(=O)[C@H](CC(C)C)NC(=O)[C@@H](C(C)C)OC(=O)C[C@H]1O` (stereo partly drawn), the IC50 in assay [1] and in assay [2] was 4.56 nM in each case.
Regarding `C=C(C)C(=O)N1CCCC12CCN([C@H](CC(C)C)C(=O)N[C@@H]1C(=O)NC([C@@H](C)CC)[C@H](O)CC(=O)O[C@H](C(C)C)C(=O)N[C@@H](CC(C)C)C(=O)N3CCC[C@H]3C(=O)N(C)[C@@H](Cc3ccc(O)cc3)C(=O)O[C@@H]1C)C2=O` (stereo partly drawn), the IC50 in assay [1] and in assay [2] was 93.9 nM each time.
On to `CC[C@H](C)C1NC(=O)[C@@H](NC(=O)[C@@H](CC(C)C)N(C)C(=O)[C@@H]2CCCN2C(=O)C(C)=O)[C@@H](C)OC(=O)[C@H](Cc2ccc(O)cc2)N(C)C(=O)[C@@H]2CCCN2C(=O)[C@H](CC(C)C)NC(=O)[C@@H](C(C)C)OC(=O)C[C@H]1O` (stereo partly drawn) [DEHYDROTAMANDARIN A], for which the IC50 in assay [1] and in assay [2] was 0.47 nM each time.
With `CC[C@H](C)C1NC(=O)[C@@H](NC(=O)[C@@H](CC(C)C)N(C)C(=O)[C@@H]2CCCN2C(=O)C(C)O)[C@@H](C)OC(=O)[C@H](Cc2ccc(O)cc2)N(C)C(=O)[C@@H]2CCCN2C(=O)[C@H](CC(C)C)NC(=O)[C@@H](C(C)C)OC(=O)C[C@H]1O` (stereo partly drawn) [TAMANDARIN A], the IC50 in assay [1] and in assay [2] was 0.95 nM throughout.
